Source: PubChem BioAssay
p97 inhibitor: inhibitors of human p97 ATPase | P55072 | recombinant p97 ATPase, Kinase-Glo ATP luminescence, 3 h | inhibition, % at 8 µM | hit rate 0.42% among 220,000; in the data active = inhibition above about 15%
Target sequence (P55072 whole entry, looked up): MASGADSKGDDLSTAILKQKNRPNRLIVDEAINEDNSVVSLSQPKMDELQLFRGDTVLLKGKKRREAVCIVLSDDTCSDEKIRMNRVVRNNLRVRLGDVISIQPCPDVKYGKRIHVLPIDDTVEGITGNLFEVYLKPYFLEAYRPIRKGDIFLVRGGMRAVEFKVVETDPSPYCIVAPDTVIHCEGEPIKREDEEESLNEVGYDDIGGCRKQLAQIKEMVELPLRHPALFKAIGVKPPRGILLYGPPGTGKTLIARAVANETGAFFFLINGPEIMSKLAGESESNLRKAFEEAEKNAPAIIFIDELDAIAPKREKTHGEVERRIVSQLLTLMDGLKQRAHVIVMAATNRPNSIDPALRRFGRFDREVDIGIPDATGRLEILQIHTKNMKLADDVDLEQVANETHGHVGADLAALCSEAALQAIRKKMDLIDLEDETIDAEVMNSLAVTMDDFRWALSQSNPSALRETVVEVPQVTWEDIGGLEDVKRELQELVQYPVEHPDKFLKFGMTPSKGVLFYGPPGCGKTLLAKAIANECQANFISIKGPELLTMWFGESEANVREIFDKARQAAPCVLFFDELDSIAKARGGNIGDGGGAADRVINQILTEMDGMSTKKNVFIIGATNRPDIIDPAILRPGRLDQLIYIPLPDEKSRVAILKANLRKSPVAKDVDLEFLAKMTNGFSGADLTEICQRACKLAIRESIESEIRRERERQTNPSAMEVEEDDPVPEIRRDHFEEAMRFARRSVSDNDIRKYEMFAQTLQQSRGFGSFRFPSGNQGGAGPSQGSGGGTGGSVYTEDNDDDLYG
PKD1 kinase inh: PKD1 (human) kinase inhibition; hit rate 0.056% among 200,000; inhibition, % (concentration not given with the values); Q15139; PKD1 kinase fluorescence polarization assay; in the data active = inhibition above about 50%
PP1 counter: counter-screen for PP5 inhibitors: inhibitors of human PP1-alpha; P62136; purified PP1alpha, OMFP fluorescence; inhibition, % at 6.7 µM; hit rate 0.9% among 320,000; AID 2235;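 active = inhibition above the mean inhibition of all tested compounds plus 3 SD, computed separately for each screening campaign, cut at about 15% in these data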
RBBP9 inh: inhibitors of human serine hydrolase RBBP9; recombinant RBBP9, FP-Rh probe fluorescence polarization; hit rate 0.2% among 220,000; AID 1515; inhibition, % at 7.94 µM; O75884;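 active = inhibition above the campaign mean of all tested compounds plus 3 SD, cut at about 14% in these data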
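Controls: DMSO-treated enzyme wells and wells lacking RBBP9 | Material: RBBP9 protein | Technique: Fluorescence polarization | Replication: Single well per compound, no replicates | Buffer or medium: Tris-NaCl-Pluronic buffer, pH 8.0 | Timing: 30 min compound preincubation, 45 min probe labeling, 25 °C | Read-out basis: Percent inhibition from mP, scaled between DMSO and no-protein wells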
Hsp70 activator: switches on Hsp70 transcription; AID 1203; activation, % at 10 µM; hit rate 0.04% among 200,000; HeLa Hsp70 promoter luciferase reporter, luminescence; scaled: vehicle 0, proteasome-inhibitor control 100%;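 active = activation above the mean across all tested compounds plus 3 SD, cutoff set per campaign, cut at about 5.5% in these data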
PP5 primary: inhibitors of human protein phosphatase 5 (PP5). inhibition, % at 6.7 µM. P53041. purified PP5c, OMFP substrate fluorescence. AID 1987. hit rate 0.18% among 320,000;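 active = inhibition above the campaign's mean inhibition across all tested compounds plus 3 SD, cut at about 9.5% in these data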
PP5 conf: confirmation of human PP5 phosphatase inhibitors | shares compounds with PP5 primary | Purified PP5, fluorogenic phosphatase substrate, fluorescence | hit rate 22% among 460 | inhibition, % at 6.7 µM; in the data active = inhibition above about 9.5%
PP1 inh counter: PP1 phosphatase inhibition, counter-screen for PP5 inhibitors; hit rate 4% among 460; inhibition, % at 6.7 µM; PP1 enzyme, fluorescent phosphatase substrate; shares compounds with PP5 primary; in the data active = inhibition above about 16%
PP1 confirm: human PP1 phosphatase inhibition, confirmation; purified PP1alpha, OMFP substrate fluorescence; AID 2358; shares compounds with PP1 counter; inhibition, % at 6.7 µM; hit rate 52% among 1,900;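 active = mean PP1 inhibition above a set limit taken from the earlier primary screen, cut at about 15% in these data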
PP5 counter: PP5 phosphatase inhibition, counter-screen for PP1 inhibitors; AID 2360; purified PP5c, OMFP fluorescence; shares compounds with PP1 counter; hit rate 4% among 1,900; inhibition, % at 6.7 µM;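 active = mean PP5 inhibition over triplicate wells above about 9.5% taken from the earlier PP1 screen, limit read from the data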
A number is an active result; 0 = inactive; - = no result given; ! = a repeat was not active. Only some compounds are listed: those with a hit (about 1.5% of all), similar ones and a draw of the others.

SMILES	p97 inhibitor	PKD1 kinase inh	PP1 counter	RBBP9 inh	Hsp70 activator	PP5 primary	PP5 conf	PP1 inh counter	others
O=C(Nc1ccc(-c2nc3ncccc3o2)cc1)c1ccco1	0	0	0	0	0	0	-	-
COc1ccc(C2N(S(=O)(=O)c3ccccc3)CCN2S(=O)(=O)c2ccc(C)cc2)cc1 (stereo unspecified)	0	0	0	0	0	10	0	0
O=C(O)c1nc(-c2ccccc2)n(-c2ccc(Cl)cc2)n1	0	0	18.1	0	0	0	-	-	PP1 confirm=18.1;PP5 counter=0
CCOc1ccc(-c2[nH]ncc2Oc2cccc(OC)c2)c(O)c1	0	0	0	0	0	12	0	0
C=CCn1c(=S)[nH]c2sccc2c1=O	0	0	0	0	0	0	-	-
COc1ccc(NC(=O)CN2C(=O)NC(C)(c3ccccc3)C2=O)cc1Cl (stereo unspecified)	-	-	0	-	-	0	-	-	PP1 confirm=0;PP5 counter=0
COC(=O)C1=C(C)NC(C)=C(C(=O)OC)C1c1cn(-c2ccccc2)nc1-c1ccco1	0	0	0	0	0	14	0	0
CNC(=O)COc1ncnc2scc(-c3ccc(F)cc3)c12	0	0	0	0	0	0	-	-
CN(CC(O)CN1CCOCC1)S(=O)(=O)O (stereo unspecified)	0	0	0	0	0	14!	0	0
O=C(N/N=C/C(Cl)=C/c1ccc([N+](=O)[O-])cc1)C(=O)Nc1cccc(C(=O)O)c1	0	-	0	0	-	0	-	-
CCc1ccc(-c2cc(C)no2)cc1S(=O)(=O)N1CCOc2ccccc21	-	-	0	-	-	0	-	-
CCCn1c(SCC(=O)NC2CCCC2)nnc1-c1ccccn1	0	-	0	0	-	11	0	0
CCOc1ccc(NC(=O)N2CCC(C(N)=O)(N3CCCCC3)CC2)cc1	0	0	0	0	0	11	0	0
COc1cccc(-c2nnc(NC(=O)c3ccc(Cl)s3)o2)c1	0	0	22	0	0	0	-	-	PP1 confirm=25;PP5 counter=0
Cc1ccc(-n2c(O)c(/C=N/NC(=O)C3COc4ccccc4O3)c3ccccc3c2=O)cc1 (stereo unspecified)	0	0	19	0	0	0	-	-	PP1 confirm=27;PP5 counter=0
Cc1cnc(NC(=O)C2=C(O)c3ccccc3S(=O)(=O)N2C)s1	0	0	0	0	0	15!	0	0
c1ccc(-c2nnc(-c3ccccn3)nc2NC2CCCCC2)cc1	0	0	21	0	0	0	-	-	PP1 confirm=0;PP5 counter=0
Cc1ccc(-n2nc(-c3ccco3)cc2C(=O)O)cc1	0	-	20	0	-	0	-	-	PP1 confirm=17;PP5 counter=0
O=C(Nc1c(C(=O)NCc2ccco2)cnn1-c1ccccc1)c1cccc(F)c1	0	0	0	0	0	11	0	0
CCO[C@@H]1OC(C(=O)NCc2nc3ccccc3[nH]2)=C[C@H](C)[C@H]1CCCO	0	0	0	0	0	0	-	-
CCN(CC(=O)Nc1cccc(OC)c1)C(=O)c1cccc(S(=O)(=O)N2CCc3ccccc32)c1	-	-	0	-	-	0	-	-
Cc1cc(C(=O)N(C)Cc2c(F)cccc2Cl)c2ccccc2n1	-	-	0	-	-	0	-	-
CCOc1ccc(S(=O)(=O)N(C)CC(=O)NCc2ccc3c(c2)OCO3)cc1	-	-	0	-	-	0	-	-
Cc1cnc(CNC(=O)c2ccc3oc(Cc4ccc(Cl)cc4)nc3c2)cn1	-	-	0	-	-	0	-	-
CCOC(=O)C(NC(=O)Nc1ccc(O)cc1)(c1ccccc1)C(F)(F)F (stereo unspecified)	0	0	0	0	0	11	0	0
SMILES	p97 inhibitor	PKD1 kinase inh	PP1 counter	RBBP9 inh	Hsp70 activator	PP5 primary	PP5 conf	PP1 inh counter	others
COc1ccc(OC)c(C(=O)Cn2c3[n+](c4ccc(C(F)(F)F)cc42)CCCCC3)c1	0	0	0	0	0	0	-	-
Oc1ccccc1NCC(O)Cn1ccc2ccccc21 (stereo unspecified)	0	0	0	0	0	9.8	0	0
CC(C)(C)NC(=O)CSc1nc2cccnc2n1C1CCCCC1	-	-	0	-	-	14	0	0
CCOc1ccc(C(=O)/C=C/c2cn(CN3CCN(C)CC3)c3ccccc23)cc1	0	0	0	0	0	11	0	0
Cc1ccc(-c2c(C)sc(NC(=O)C3C4CCC(O4)C3C(=O)O)c2C(=O)OC(C)C)cc1 (stereo unspecified)	0	0	0	0	0	13	0	0
O=c1cc(-c2ccc(O)c(O)c2)oc2cc(O)cc(O)c12	-	-	0	-	-	0	-	-
Cc1ccc(NC(=O)CN(C)C(=O)c2cccnc2Nc2cccc(C(F)(F)F)c2)cc1	-	-	0	-	-	11	0	0
O=C(N1CCOCC1)N1CCN(S(=O)(=O)c2ccc(F)cc2)CC1	-	-	0	-	-	0	-	-
CC(C)c1ccc(C2CC(=O)c3cnc(N4CCc5ccccc5C4)nc3C2)cc1 (stereo unspecified)	0	0	0	0	0	0	-	-
O=C(NC1CCCCC1)N1CCC(n2c(=O)[nH]c3ccccc32)CC1	-	0	0	-	-	19	0	0
Cc1ccc(-n2c3c(cc(C(=O)NCc4ccco4)c2=O)C(=O)CC(C)(C)C3)cc1	0	0	0	0	0	0	-	-
O=C(Cn1nnc2ccccc2c1=O)N1CCOCC1	0	0	0	0	0	0	-	-
Cc1ccc(CCNC(=O)CS(=O)Cc2nc(-c3ccccc3Cl)oc2C)cc1 (stereo unspecified)	-	-	0	-	-	0	-	-
O=C(C1CCC(CNS(=O)(=O)c2ccccc2)CC1)N1CCCCC1 (stereo unspecified)	-	-	0	-	-	9.9	0	0
Cc1cc(-c2onc(C)c2C(=O)Oc2ccc(Cl)cc2)no1	0	-	0	0	-	0	-	-
O=C(CCN1C(=O)/C(=C\c2cccs2)SC1=S)NC1=NCCS1	0	0	0	0	0	0	-	-
O=[N+]([O-])c1ccc(Sc2ccccn2)nc1	0	-	0	0	-	0	-	-
CCCOc1ccccc1/C=C1\SC(N2CCCCC2)=NC1=O	-	-	0	-	-	0	-	-
CC(C)(C)OC(=O)COc1cc(O)c2c(=O)cc(-c3ccccc3)oc2c1	0	0	0	0	0	0	-	-
COC(=O)c1ccccc1NC(=O)CSc1nc(N)cc(=O)[nH]1	0	0	26	0	0	0	-	-	PP1 confirm=0;PP5 counter=0
CCc1ccc(C(=O)NNC(=S)Nc2ccc(S(N)(=O)=O)cc2)s1	0	0	0	0	0	14	0	0
O=C(Nc1ccc(OC(F)(F)F)cc1)C1CCCN(C(=O)c2ccc(Cl)cc2)C1 (stereo unspecified)	-	-	0	-	-	14	0	0
CSCCC(NC(=O)c1ccccc1)C(=O)NCCc1ccc2c(c1)OCCO2 (stereo unspecified)	-	-	0	-	-	0	-	-
